ChEMBL document CHEMBL3580617, “Discovery of Benzimidazole CYP11B2 Inhibitors with in Vivo Activity in Rhesus Monkeys” (ACS Med Chem Lett, 2015)

Columns and labels:
Rattus norvegicus = test: Dose normalized AUC in Sprague-Dawley rat at 2 mg/kg, po or 1 mg/kg, iv by LC-MS/MS method; format: ADME, organism-based; conditions: in vivo
Summary of the method: (§1)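 In the rat pharmacokinetic study, AUC was normalized for dose (μM·h·kg/mg), plasma clearance was expressed in mL/min/kg, and oral bioavailability was calculated.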

Cytochrome P450 3A4 = Cytochrome P450 3A4 (Homo sapiens, UniProt P08684); test: Inhibition of CYP3A4 (unknown origin); format: ADME
Cytochrome P450 2C9 = Cytochrome P450 2C9 (Homo sapiens, UniProt P11712); test: Inhibition of CYP2C9 (unknown origin); format: ADME
Rhesus monkey = test: Dose normalized AUC in rhesus monkey at 1 mg/kg, po or 0.5 mg/kg, iv by LC-MS/MS method; format: ADME, organism-based, Macaca mulatta; conditions: in vivo
Aromatase = target: T1, Aromatase (Homo sapiens, UniProt P11511); test: Inhibition of CYP19 (unknown origin) using MFC substrate incubated for 30 mins
T1 sequence (P11511 whole entry): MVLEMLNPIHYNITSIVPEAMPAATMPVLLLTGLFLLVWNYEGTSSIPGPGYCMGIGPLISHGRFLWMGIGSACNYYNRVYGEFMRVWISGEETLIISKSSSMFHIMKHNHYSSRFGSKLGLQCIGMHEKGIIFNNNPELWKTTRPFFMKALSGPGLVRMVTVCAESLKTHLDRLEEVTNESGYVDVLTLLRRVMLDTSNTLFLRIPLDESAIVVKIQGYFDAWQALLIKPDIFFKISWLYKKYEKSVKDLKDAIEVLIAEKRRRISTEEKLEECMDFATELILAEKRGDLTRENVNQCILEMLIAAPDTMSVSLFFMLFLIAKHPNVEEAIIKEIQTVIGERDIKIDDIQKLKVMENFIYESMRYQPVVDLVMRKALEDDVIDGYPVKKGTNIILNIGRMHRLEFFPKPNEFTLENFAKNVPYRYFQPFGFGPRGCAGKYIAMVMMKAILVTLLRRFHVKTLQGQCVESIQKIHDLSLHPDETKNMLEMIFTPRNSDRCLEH

[1] = Fraction unbound in rat plasma at […] incubated for 4 hrs by equilibrium dialysis and LC/MS method; format: ADME, cell-free
[2] = Oral bioavailability in Sprague-Dawley rat at 2 mg/kg by LC-MS/MS method; format: ADME, organism-based; conditions: in vivo; summary of the method: as §1
[3] = Intrinsic clearance in rhesus monkey liver microsomes at […] incubated for 10 mins before NADPH addition by LC/MS method; format: ADME, Macaca mulatta; conditions: read-out: CLH
[4] = Intrinsic clearance in rat liver microsomes at […] incubated for 10 mins before NADPH addition by LC/MS method; format: ADME; conditions: read-out: CLH
[5] = target: T2, Cytochrome P450 11B2, mitochondrial (Rattus norvegicus, UniProt P30099); test: Inhibition of rat CYP11B2 expressed in V79 cells incubated for 1 hr before 11-deoxycorticosterone substrate addition by HTRF-based assay; format: cell-based; conditions: v79, 1 h
T2 sequence (P30099 whole entry): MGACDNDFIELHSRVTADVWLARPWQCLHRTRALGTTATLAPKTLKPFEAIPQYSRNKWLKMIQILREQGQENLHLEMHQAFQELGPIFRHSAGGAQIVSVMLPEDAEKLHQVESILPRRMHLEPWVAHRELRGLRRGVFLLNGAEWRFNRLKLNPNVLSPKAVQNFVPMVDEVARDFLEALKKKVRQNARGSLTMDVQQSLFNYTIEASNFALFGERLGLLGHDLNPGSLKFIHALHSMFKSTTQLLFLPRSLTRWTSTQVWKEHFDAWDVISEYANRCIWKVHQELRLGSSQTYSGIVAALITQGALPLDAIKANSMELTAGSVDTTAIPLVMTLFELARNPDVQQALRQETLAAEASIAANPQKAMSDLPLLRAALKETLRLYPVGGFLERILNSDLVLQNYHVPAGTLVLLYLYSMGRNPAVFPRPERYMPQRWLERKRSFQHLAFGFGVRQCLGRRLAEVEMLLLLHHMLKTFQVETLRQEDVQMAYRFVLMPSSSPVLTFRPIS

[6] = Plasma clearance in Sprague-Dawley rat at 2 mg/kg, po or 1 mg/kg, iv by LC-MS/MS method; format: ADME, organism-based; summary of the method: as §1
Steroid 21-hydroxylase = target: T3, Steroid 21-hydroxylase (Homo sapiens, UniProt P08686); test: Inhibition of human CYP21 expressed in COS7 cells incubated for 1 hr before […] substrate addition by HTRF-based assay; format: cell-based, COS-7
T3 sequence (P08686 whole entry): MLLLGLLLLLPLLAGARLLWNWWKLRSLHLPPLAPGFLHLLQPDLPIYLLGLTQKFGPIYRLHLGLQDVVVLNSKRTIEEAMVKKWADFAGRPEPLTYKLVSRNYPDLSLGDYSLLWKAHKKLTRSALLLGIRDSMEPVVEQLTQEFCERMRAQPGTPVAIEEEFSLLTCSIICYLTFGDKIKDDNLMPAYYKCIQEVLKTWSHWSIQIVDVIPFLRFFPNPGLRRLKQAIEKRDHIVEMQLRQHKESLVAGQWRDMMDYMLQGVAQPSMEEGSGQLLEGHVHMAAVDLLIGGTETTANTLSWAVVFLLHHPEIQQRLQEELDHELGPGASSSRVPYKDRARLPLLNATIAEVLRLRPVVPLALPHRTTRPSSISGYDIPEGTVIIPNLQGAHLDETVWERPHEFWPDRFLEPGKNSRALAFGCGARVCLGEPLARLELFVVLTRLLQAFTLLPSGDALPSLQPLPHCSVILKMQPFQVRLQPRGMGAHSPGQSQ

[7] = Oral bioavailability in rhesus monkey at 1 mg/kg by LC-MS/MS method; format: ADME, organism-based, Macaca mulatta; conditions: in vivo
Cytochrome P450 2D6 = Cytochrome P450 2D6 (Homo sapiens, UniProt P10635); test: Inhibition of CYP2D6 (unknown origin); format: ADME
[8] = target: T4, Steroid 17-alpha-hydroxylase/17,20 lyase (Homo sapiens, UniProt P05093); test: Inhibition of human CYP17 expressed in COS7 cells incubated for 1 hr before 17-hydroxypregnenolone substrate addition by EIA method; format: cell-based, COS-7
T4 sequence (P05093 whole entry): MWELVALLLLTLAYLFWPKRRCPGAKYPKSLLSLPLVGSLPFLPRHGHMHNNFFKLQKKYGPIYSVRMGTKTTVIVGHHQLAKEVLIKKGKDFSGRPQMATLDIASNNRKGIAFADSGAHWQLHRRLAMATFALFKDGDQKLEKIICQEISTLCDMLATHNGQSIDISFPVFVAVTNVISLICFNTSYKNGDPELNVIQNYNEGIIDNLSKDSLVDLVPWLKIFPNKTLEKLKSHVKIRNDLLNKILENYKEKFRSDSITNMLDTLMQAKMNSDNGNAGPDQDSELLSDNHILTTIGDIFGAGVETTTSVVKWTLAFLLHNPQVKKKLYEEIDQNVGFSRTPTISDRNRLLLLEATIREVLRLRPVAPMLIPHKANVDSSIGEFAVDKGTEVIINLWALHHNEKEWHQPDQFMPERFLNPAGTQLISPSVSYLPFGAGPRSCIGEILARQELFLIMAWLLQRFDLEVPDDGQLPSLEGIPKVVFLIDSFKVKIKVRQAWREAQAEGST

[9] = Fraction unbound in rhesus monkey plasma at […] incubated for 4 hrs by equilibrium dialysis and LC/MS method; format: ADME, cell-free, Macaca mulatta

Cytochrome P450 2C9, sequence (P11712 whole entry): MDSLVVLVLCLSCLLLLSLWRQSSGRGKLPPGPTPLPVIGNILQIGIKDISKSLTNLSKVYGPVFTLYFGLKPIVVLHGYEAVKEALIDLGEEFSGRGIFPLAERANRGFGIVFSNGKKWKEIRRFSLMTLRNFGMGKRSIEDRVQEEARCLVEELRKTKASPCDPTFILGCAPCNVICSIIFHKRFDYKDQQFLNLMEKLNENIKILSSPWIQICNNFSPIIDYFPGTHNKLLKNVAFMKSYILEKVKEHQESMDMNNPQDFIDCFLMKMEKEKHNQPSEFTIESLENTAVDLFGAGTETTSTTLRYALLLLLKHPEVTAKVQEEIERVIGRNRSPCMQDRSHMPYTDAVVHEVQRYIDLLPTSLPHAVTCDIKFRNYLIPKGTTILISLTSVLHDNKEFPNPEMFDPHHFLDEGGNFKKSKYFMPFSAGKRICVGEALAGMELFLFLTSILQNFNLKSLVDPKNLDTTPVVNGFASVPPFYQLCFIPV
Cytochrome P450 3A4, sequence (P08684 whole entry): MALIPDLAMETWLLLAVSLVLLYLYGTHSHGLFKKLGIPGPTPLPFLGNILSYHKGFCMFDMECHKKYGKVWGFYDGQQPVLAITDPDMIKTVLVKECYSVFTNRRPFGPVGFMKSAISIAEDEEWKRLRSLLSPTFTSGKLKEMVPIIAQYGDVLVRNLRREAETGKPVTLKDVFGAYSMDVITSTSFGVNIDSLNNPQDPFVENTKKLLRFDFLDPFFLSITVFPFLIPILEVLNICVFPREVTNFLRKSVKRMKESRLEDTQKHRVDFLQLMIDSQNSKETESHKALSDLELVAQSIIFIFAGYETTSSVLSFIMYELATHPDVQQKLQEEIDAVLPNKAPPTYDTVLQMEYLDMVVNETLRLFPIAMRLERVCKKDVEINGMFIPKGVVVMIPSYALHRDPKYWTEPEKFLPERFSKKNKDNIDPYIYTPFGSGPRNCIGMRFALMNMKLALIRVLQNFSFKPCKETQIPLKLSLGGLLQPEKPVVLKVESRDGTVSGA
Cytochrome P450 2D6, sequence (P10635 whole entry): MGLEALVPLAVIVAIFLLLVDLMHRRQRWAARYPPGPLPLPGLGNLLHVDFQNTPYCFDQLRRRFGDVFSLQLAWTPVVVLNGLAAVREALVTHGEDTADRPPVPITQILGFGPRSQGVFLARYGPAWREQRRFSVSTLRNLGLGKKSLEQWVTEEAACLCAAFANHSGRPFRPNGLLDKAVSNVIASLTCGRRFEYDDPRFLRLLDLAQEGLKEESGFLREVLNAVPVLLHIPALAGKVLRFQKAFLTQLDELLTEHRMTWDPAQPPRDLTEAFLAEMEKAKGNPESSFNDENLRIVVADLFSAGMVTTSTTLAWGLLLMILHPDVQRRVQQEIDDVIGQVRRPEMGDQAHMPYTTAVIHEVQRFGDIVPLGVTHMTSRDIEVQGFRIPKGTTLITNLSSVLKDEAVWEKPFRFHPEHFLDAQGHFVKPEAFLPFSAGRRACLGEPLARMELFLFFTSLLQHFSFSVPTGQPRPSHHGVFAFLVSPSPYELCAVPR

Row | AUC/dose (Rattus norvegicus) [µM·kg·h/mg] | IC50 (Cytochrome P450 3A4) [µM] | inhibition (INH) (Cytochrome P450 2C9) | AUC/dose (Rhesus monkey) [µM·kg·h/mg] | IC50 (Aromatase) [µM] | fraction unbound at 4 h [1] | bioavailability [2] [%] | CLint scaled [3] [mL/min/kg] | CLint scaled [4] [mL/min/kg] | inhibition (INH) [5] | clearance [6] [mL/min/kg] | IC50 (Steroid 21-hydroxylase) [µM] | bioavailability [7] [%] | inhibition (INH) (Cytochrome P450 2D6) | IC50 [8] [µM] | fraction unbound at 4 h [9] | Structure (SMILES)
1 | 2.1 | > 50 | Not Active | 3.07 | 4.51 | 0.14 | 86 | < 20 | < 20 | Not Active | 37 | > 10 | 53 | Not Active | > 10 | 0.23 | Fc1cncc(-c2nc3cc(F)c(F)cc3n2C2CC2)c1
2 | 4.32 | > 50 | Not Active | 1.53 | 1.02 | 0.13 | 76 | 22 | < 20 | Not Active | 10 | > 10 | 15 | Not Active | > 10 | 0.07 | CC(C)(O)c1cncc(-c2nc3ccc(F)cc3n2C2CC2)c1 [MSD-CYP11B2]
